Source: PubChem
Compounds with a hit are over-represented: about 5.7% of the library has one in this group of screens.
Calb FLC: C. albicans growth inhibition with fluconazole, primary screen, CaCi-2 strain, Alamar Blue fluorescence; C. albicans CaCi-2 (fluconazole-resistant clinical isolate) + fluconazole, 48 h; growth inhibition, % (concentration not given with the values); hit rate 0.57% among 300,000; AID 1979, 2009;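 active = growth inhibition above about 58% in most replicates, limit read from the data, passing the limit was not always enough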;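 also: all wells also contain fluconazole at 8 µg/ml as a sub-toxic cotreatment; 0% = median of DMSO wells and 100% = median of geldanamycin control wells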
T cruzi repl: inhibitors of intracellular T. cruzi growth, primary screen, luminescence, NIH3T3 host cells; T. cruzi beta-gal in NIH3T3, 90 h; inhibition, % (no concentration beside the values); hit rate 1.4% among 300,000;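 active = mean inhibition across valid replicates above about 55%, limit read from the data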;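 also: signal also drops with host cell toxicity which is not excluded here; 0% = plate median of DMSO wells and 100% = zero luminescence signal; higher percent means less beta-gal luminescence so fewer parasites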
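System – NIH/3T3 host cells with β-galactosidase reporter T. cruzi · Doses – single 50 nL compound addition per well in DMSO · Reagent – 5000 T. cruzi trypomastigotes/well · Medium – Low-serum DMEM with 2% FBS · Timing – ≥90 h infection period, 3 h prior cell attachment · Evaluation – parasite load inhibition, % · Technique – GalScreen luminescence, 60 min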
SKKanGAS inh: S. pyogenes SKKanGAS growth inhibitors in kanamycin, primary screen, streptokinase expression inhibitor project, SKKanGAS strain, BacTiter-Glo luminescence; 6 h; inhibition, % at 7.5 µM; hit rate 1.3% among 300,000; AID 1662, 2009;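 active = mean replicate score, as percent of positive control median, at least 50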;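 also: strain carries kanamycin resistance gene driven by streptokinase promoter and grows in 40 µg/ml kanamycin; loss of luminescence reflects streptokinase promoter inhibition or plain growth inhibition; 0% = median of DMSO wells and 100% = positive control at its reference dose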
Beta apoptosis: inhibitors of cytokine-induced beta cell apoptosis, primary screen, luminescence | INS-1E cytokine-induced death, ATP luminescence, 48 h; percent of positive-control rescue, neutral wells zero | protection from apoptosis, % (test concentration not listed) | hit rate 0.8% among 300,000 | AID 435005, 2010;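 active = Every replicate reaches about 75%, or at least half do and their mean reaches it too, limit read from the data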;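 also: 0% = cytokine-treated negative control wells and 100% = positive control rescue; higher means more ATP so stronger rescue from cytokine killing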
CSC inhib: cancer stem cell viability inhibitors, primary screen, luminescence | cancer stem cell-like cells viability | inhibition, % at 7.5 µM | hit rate 1.1% among 300,000 | AID 2717, 2010; in the data active = inhibition above about 75%; tested in HMLE shEcad cells
Mdm2 MdmX PPI: inhibitors of human Mdm2-MdmX association, primary screen, cell-based, luminescence, split luciferase, SaOS-2, uHTS | hit rate 3% among 330,000 | SaOS-2 split-luciferase Mdm2/MdmX complementation | Protein Mdm4 (Homo sapiens) + E3 ubiquitin-protein ligase Mdm2 (Homo sapiens), … | AID 485346, 2010 | inhibition, % at 8 µM;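 active = inhibition of at least 50% at 8 µM in the primary screen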
Mdm2-MdmX conf: Mdm2-MdmX complex disruptors, retested hits, confirmation, luminescence, single concentration. shares compounds with Mdm2 MdmX PPI. Mdm2-MdmX binding, luminescent assay. inhibition, % at 8 µM. hit rate 55% among 10,000; in the data active = inhibition above about 40%
FLuc counter: full-length luciferase signal inhibition, confirmation, counter-screen for Mdm2/MdmX interaction inhibitor project, cell-based, single concentration, SaOS-2; SaOS-2 full-length luciferase counterscreen, luminescence; AID 504607, 2011; inhibition, % at 8 µM; hit rate 77% among 6,200; shares compounds with Mdm2 MdmX PPI;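 active = mean inhibition at 8 µM reaching about 37%, which flags the compound as non-specific, limit read from the data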;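 also: p53-null SaOS-2 cells with luciferase driven by a doxycycline-inducible promoter; compound on cells about two nights before reading with doxycycline added after day one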
* = called active by the depositor; · = no result shown.

SMILES | Calb FLC | T cruzi repl | SKKanGAS inh | Beta apoptosis | CSC inhib | Mdm2 MdmX PPI | Mdm2-MdmX conf | others
CC1CCC(NC(=O)c2cc(C3CC3)nn2-c2ccccc2)CC1 (configuration not stated) | · | · | · | 1 | · | 2 | ·
COc1ccc(CNC[C@@H](CCCCN(C)Cc2ccc(OC)cc2)N2C[C@H](c3ccccc3)N(CCc3ccc(Cl)c(Cl)c3)C(=O)C2=O)cc1 | 17 | 25 | 13 | 99* | 107* | 99* | 100* | FLuc counter=53*
CCN1CCCC1CNC(=O)C1CCN(Cc2nc(-c3cccc(Br)c3)oc2C)CC1 (configuration not stated) | -1 | 43 | 4 | 0 | · | 84* | 100* | FLuc counter=4
CN(C)CCCNC(=O)C[C@H]1C[C@H](C(=O)N2CCCCC2)[C@@]2(CCc3ccccc3)c3[nH]c4ccc(Cl)cc4c3CCN2C1=O | · | · | · | · | · | 97* | 91* | FLuc counter=51*
Oc1ccccc1C(Nc1nccs1)c1ccc2cccnc2c1O (configuration not stated) | 95* | 63* | 75* | 87* | 138* | 64* | 78* | FLuc counter=48*
Cc1ccc(S(=O)(=O)NC(CC(C)C)C(=O)NCC(C)(C)N2CCOCC2)cc1 (configuration not stated) | 4 | -12 | -1 | 4 | -6 | -4 | ·
O=C(O)C1=CC[C@@H](c2ccc(Cl)cc2)N(S(=O)(=O)c2ccc(Cl)cc2)[C@H]1c1ccc(Br)cc1 | · | · | · | · | · | -24 | ·
O=C(N/N=C/c1c(F)cccc1Cl)C(=O)N1CCCCCC1 | -10 | -6 | -2 | -2 | -6 | 56* | 0
CCc1ccc(NC(=O)NCC2CCN(Cc3cccc(Cl)c3)CC2)cc1 | -7 | 40 | 8 | -2 | 3 | 29 | ·
COC(=O)c1cccc(NC(=O)Nc2ccc(Cl)c(Cl)c2)c1 | -48 | 55* | 5 | 82* | 97* | 80* | 80* | FLuc counter=40*
CCc1cc2c(nc1CC)CCN(CC/C(C)=N/O[C@@H](C)c1cc(-c3c(C)cc(C)cc3C)no1)C2 | -29 | 45 | 11 | 47 | 30 | 17 | ·
COc1cccc(N2CCN(C(=O)c3[nH]c(C)c(C(C)=O)c3C)CC2)c1 | 1 | -30 | 14 | -8 | -9 | 54* | 68* | FLuc counter=42*
CCn1c(=O)c(CCC(=O)N2CCN(c3ccccn3)CC2)c(C)c2c(C)nn(-c3cccc(C)c3)c21 | 12 | 58* | 49 | 2 | 5 | 53* | 14
CCc1nnc(NC(=O)CSc2nnc(C(C)NC(=O)c3ccccc3)n2C)s1 (configuration not stated) | -6 | -1 | 3 | -8 | -17 | -27 | ·
COc1cc(OC)c(OC)cc1/C=N/Nc1ncnc2c1[nH]c1ccccc12 | 0 | 7 | 1 | 12 | 25 | 84* | 55* | FLuc counter=12
CN=c1scc(-c2ccccc2Br)n1/N=C/c1ccc[nH]1 | 21 | 29 | 6 | 12 | 31 | 60* | 69* | FLuc counter=143*
CCOc1ccc(Nc2oc(-c3cccc(Cl)c3)nc2C#N)cc1 | 6 | -6 | -5 | 6 | 0 | 51* | 1
CCOC(=O)/C(=C/c1ccc(OC(=O)c2ccncc2)cc1)C(C)=O | 21 | -12 | · | -7 | 12 | 14 | ·
COc1cccc(NC(=O)CCC(=O)Nc2cc(OC)c(NC(=O)c3cccs3)cc2OC)c1 | -3 | 5 | 17 | · | · | 4 | ·
N#Cc1ccccc1COC(=O)c1cccc(S(=O)(=O)N2CCCC2)c1 | · | · | · | 2 | · | -7 | ·
CN(C)c1ccc(C=Nc2cnn(C)c2C(N)=O)cc1 | 0 | · | · | -4 | -10 | 52* | -1
